From PubChem BioAssay
PAFAH1B2 FP inh – blocks human PAF acetylhydrolase 1b catalytic subunit 2; 340,000 compounds, 1.2% hits; recombinant PAFAH1B2, FP-rhodamine activity probe, fluorescence polarization; AID 492953; inhibition, % at 3.39 µM; P68402;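 active means inhibition above the mean of all tested compounds plus 3 SD, cut at about 24% in these data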;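 further: 0% = enzyme with DMSO and 100% = wells lacking PAFAH1B2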
Target sequence (P68402 whole entry, looked up): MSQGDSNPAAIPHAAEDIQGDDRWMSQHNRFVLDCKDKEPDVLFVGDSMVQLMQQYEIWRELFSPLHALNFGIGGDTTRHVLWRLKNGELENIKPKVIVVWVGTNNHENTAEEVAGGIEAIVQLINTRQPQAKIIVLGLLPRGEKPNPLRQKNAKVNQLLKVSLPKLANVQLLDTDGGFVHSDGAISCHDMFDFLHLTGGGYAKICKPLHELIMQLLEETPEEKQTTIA
pPAFAH inh – inhibitors of human plasma PAF acetylhydrolase (pPAFAH); Q13093; recombinant pPAFAH, FP-rhodamine probe fluorescence polarization; inhibition, % at 3.39 µM; 330,000 compounds, 1.5% hits;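 active means inhibition above the mean inhibition across the screen plus 3 SD, cut at about 25% in these data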;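 further: inhibitors block binding of the rhodamine activity-based probe so polarization drops; 0% = enzyme with DMSO and 100% = wells lacking pPAFAH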
HTRA1 inh – HTRA1 (human) protease inhibition; inhibition, % at 5.96 µM; recombinant HTRA1, FP-rhodamine activity-based probe, fluorescence polarization; Q92743; 340,000 compounds, 0.5% hits; in the data active means inhibition above about 36%;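 further: 0% = enzyme with DMSO and 100% = wells lacking enzyme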
PAFAH2 FP inh – PAFAH2 (human) inhibition. recombinant PAFAH2, FP-rhodamine activity probe, fluorescence polarization. inhibition, % at 3.39 µM. 340,000 compounds, 0.99% hits. AID 492956;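 active means inhibition above the mean over all tested compounds plus 3 SD, cut at about 30% in these data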;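 further: inhibitors block probe labeling of enzyme so polarization drops; 0% = enzyme with DMSO and 100% = wells lacking PAFAH2 protein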
mABHD4 FP – inhibitors of mouse ABHD4; purified mABHD4, FP-Rh probe fluorescence polarization; inhibition, % at 8.92 µM; Q8VD66; AID 720543; 370,000 compounds, 0.54% hits;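 active means inhibition exceeding the mean over every tested compound plus 3 SD, cut at about 30% in these data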;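 further: 0% = plate median of compound wells and 100% = S159A mutant with DMSO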
Target sequence (Q8VD66 whole entry, looked up): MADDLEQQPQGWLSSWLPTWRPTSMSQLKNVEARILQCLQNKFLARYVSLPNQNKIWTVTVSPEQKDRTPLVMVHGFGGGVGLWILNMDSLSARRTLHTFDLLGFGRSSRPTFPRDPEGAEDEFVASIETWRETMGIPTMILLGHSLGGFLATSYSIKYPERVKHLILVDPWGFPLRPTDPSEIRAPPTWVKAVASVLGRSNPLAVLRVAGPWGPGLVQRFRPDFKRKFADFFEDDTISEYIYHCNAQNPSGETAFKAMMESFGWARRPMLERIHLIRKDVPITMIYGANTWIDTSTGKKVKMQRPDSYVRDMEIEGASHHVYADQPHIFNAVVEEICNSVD
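Assay system: Wild-type mouse ABHD4 protein | Medium: HEPES pH 7.0 buffer, 150 mM NaCl, 0.01% Pluronic F-127 | Incubation: Enzyme–compound pre-incubation 45 min, then probe 60 min, both 25 °C | Technique: Fluorescence polarization with parallel and perpendicular emission, 525/598 nm | Evaluation: % inhibition of FP-Rh probe binding versus controls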
PAFAH1B3 FP inh – PAFAH1B3 (human) inhibition; Q15102; recombinant PAFAH1B3, FP-rhodamine probe, fluorescence polarization; inhibition, % at 3.39 µM; 340,000 compounds, 0.28% hits;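 active means inhibition above the screen-wide average of all tested compounds plus 3 SD, cut at about 25% in these data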;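 further: 0% = enzyme with DMSO only and 100% = wells lacking PAFAH1B3 protein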
pPAFAH confirm – pPAFAH (human) inhibition, confirmed | shares compounds with pPAFAH inh | recombinant pPAFAH, FP-Rh probe fluorescence polarization | inhibition, % at 3.39 µM | 2,300 compounds, 72% hits;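 active means mean inhibition of the triplicate above the hit cutoff set for the earlier primary screen, cut at about 25% in these data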;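 further: 0% = enzyme with DMSO and 100% = wells lacking pPAFAH enzyme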
The depositor's hits bear a star. A selection: hits, their analogues and other compounds. The true share with any hit is near 2.8%.

COc1ccc(-n2c(C)cc(/C=C3\C(=O)NN(c4ccccc4)C3=O)c2C)cc1 was read as PAFAH1B2 FP inh 9, pPAFAH inh 11, HTRA1 inh 1, PAFAH2 FP inh 20, mABHD4 FP -1 and PAFAH1B3 FP inh -3.
Screening Cc1cccc(NC(=O)CN2CCN(C(=O)CNC(=O)Cc3cccc4ccccc34)CC2)c1C returned PAFAH1B2 FP inh 3, pPAFAH inh 48*, HTRA1 inh 4, PAFAH2 FP inh 3, mABHD4 FP 0, PAFAH1B3 FP inh 6 and pPAFAH confirm 4.
For Fc1cccc2sc(Nc3nc4c(F)cccc4s3)nc12 the results were PAFAH1B2 FP inh 2, pPAFAH inh 11, HTRA1 inh -8, PAFAH2 FP inh -8, mABHD4 FP 2 and PAFAH1B3 FP inh 5.
For Cc1nc(-c2ccc(O)c(O)c2)cs1 the results were PAFAH1B2 FP inh 7, pPAFAH inh 35*, HTRA1 inh 13, PAFAH2 FP inh -4, mABHD4 FP 15, PAFAH1B3 FP inh 10 and pPAFAH confirm 6.
Screening COc1cccc(-c2nnc(SCC(=O)OC(C)C)n2-c2ccc(Cl)cc2)c1 returned mABHD4 FP -2.
For CC(=O)CC[C@@H]1CC[C@]2(CCCN(S(C)(=O)=O)C2)O1 the results were mABHD4 FP -4.
`COc1cc2[nH]c3c(N4CCN(c5ccccn5)CC4)ncnc3c2cc1OC` gave PAFAH1B2 FP inh 4, pPAFAH inh 70*, HTRA1 inh -2, PAFAH2 FP inh -3, PAFAH1B3 FP inh 7 and pPAFAH confirm 58*.
Screening O=C(Nc1ccc(C(O)(C(F)(F)F)C(F)(F)F)cc1)c1c(F)cccc1F returned mABHD4 FP -33.
`CN1CCN(CCCN2c3ccccc3Sc3ccc(C(F)(F)F)cc32)CC1` gave PAFAH1B2 FP inh 3, pPAFAH inh 37*, HTRA1 inh 10, PAFAH2 FP inh -1, mABHD4 FP 29, PAFAH1B3 FP inh 9 and pPAFAH confirm 30*.
CC(=O)c1ccc(NS(=O)(=O)c2ccc(C)cc2)cc1 was read as PAFAH1B2 FP inh 13, pPAFAH inh -1, HTRA1 inh -1, PAFAH2 FP inh -8, mABHD4 FP 1 and PAFAH1B3 FP inh 3.
For CCOc1ccc(NC(=O)CSc2nc3[nH]ncc3c(=O)n2-c2ccccc2OC)cc1 the results were PAFAH1B2 FP inh -6, pPAFAH inh 40*, HTRA1 inh -7, PAFAH2 FP inh -2, mABHD4 FP 0, PAFAH1B3 FP inh 1 and pPAFAH confirm 20.
`COc1cc2cc(Oc3ccc4ccc(=O)oc4c3)c(=O)oc2cc1O[C@@H]1O[C@H](CO)[C@@H](O)[C@H](O)[C@H]1O` gave PAFAH1B2 FP inh 8, pPAFAH inh 50*, HTRA1 inh -13, PAFAH2 FP inh 15, mABHD4 FP 14, PAFAH1B3 FP inh 20 and pPAFAH confirm 18.
`C=CCN1[C@@H](CC(C)C)COc2cccc(N3CCCC3)c2S1(=O)=O` gave mABHD4 FP 8.
Screening COc1cc([N+](=O)[O-])ccc1-c1ccc(/C=N/NC(N)=O)o1 returned PAFAH1B2 FP inh 0, pPAFAH inh 67*, HTRA1 inh 3, PAFAH2 FP inh -1, mABHD4 FP 5, PAFAH1B3 FP inh 8 and pPAFAH confirm -5.
`COc1ccc2c(CCN3C(=O)c4ccccc4C3=O)c(-c3c(CCN4C(=O)c5ccccc5C4=O)c4ccccc4n3C(=O)OC(C)(C)C)[nH]c2c1` gave mABHD4 FP -9.
COc1ccc(-c2nc(-c3cccnc3)no2)cc1OC was read as PAFAH1B2 FP inh -1, pPAFAH inh 5, HTRA1 inh 2, PAFAH2 FP inh 1, mABHD4 FP -8 and PAFAH1B3 FP inh 3.
Screening O=C(c1ccccc1)c1nn(-c2ccccc2)c2nnc(Cc3ccccc3)c(=O)n12 returned PAFAH1B2 FP inh -1, pPAFAH inh 41*, HTRA1 inh -46, PAFAH2 FP inh 27, mABHD4 FP -8, PAFAH1B3 FP inh 3 and pPAFAH confirm 30*.
COc1ccc(NS(=O)(=O)c2ccc(O)c(NC(=O)c3cc4c(C)nn(-c5ccc(F)cc5)c4s3)c2)cc1 was read as PAFAH1B2 FP inh -15, pPAFAH inh 36*, HTRA1 inh -12, PAFAH2 FP inh -18, PAFAH1B3 FP inh -37 and pPAFAH confirm 29*.
Cn1c(=N)n(CC(=O)c2ccc(Br)cc2)c2ccccc21 was read as PAFAH1B2 FP inh 2, pPAFAH inh 35*, HTRA1 inh -12, PAFAH2 FP inh 1, mABHD4 FP 0, PAFAH1B3 FP inh -6 and pPAFAH confirm 6.
For CN(C(=O)COC(=O)c1cnc(Cl)c(Cl)c1)C1CCCCC1 the results were PAFAH1B2 FP inh 5, pPAFAH inh 0, HTRA1 inh -2, PAFAH2 FP inh -4, mABHD4 FP -2 and PAFAH1B3 FP inh 6.
`CC(=O)Oc1ccc(-c2nc3ccccc3c(=O)o2)cc1` gave PAFAH1B2 FP inh 3, pPAFAH inh -1, HTRA1 inh -3, PAFAH2 FP inh 19, mABHD4 FP 3 and PAFAH1B3 FP inh 11.
`O=[N+]([O-])c1cccc(NC(=S)Nc2nc(-c3ccccc3Cl)cs2)c1` gave PAFAH1B2 FP inh 8, pPAFAH inh 39*, HTRA1 inh -29, PAFAH2 FP inh -37, mABHD4 FP -6, PAFAH1B3 FP inh 8 and pPAFAH confirm 23.
CCCSc1nnc(-c2cccc(S(=O)(=O)N(C)C)c2)n1-c1cc(OC)ccc1OC was read as PAFAH1B2 FP inh 2, pPAFAH inh 4, HTRA1 inh -8, PAFAH2 FP inh -1, mABHD4 FP 3 and PAFAH1B3 FP inh 5.
O=C(O)c1cc(N/N=C/c2ccc(N3CCOCC3)s2)ccc1Cl was read as PAFAH1B2 FP inh 1, pPAFAH inh 74*, HTRA1 inh 26, PAFAH2 FP inh 16, mABHD4 FP 44*, PAFAH1B3 FP inh 9 and pPAFAH confirm 19.
For CCCCC(=O)NC(c1ccc(OC)cc1)c1ccc2cccnc2c1O (stereo not drawn) the results were HTRA1 inh 18 and mABHD4 FP 4.
Screening COc1cc(/C=C2/S/C(=N/S(=O)(=O)c3ccccc3)NC2=O)c([N+](=O)[O-])cc1OC returned PAFAH1B2 FP inh 17, pPAFAH inh 16, HTRA1 inh 6, PAFAH2 FP inh 20, mABHD4 FP 5 and PAFAH1B3 FP inh 3.
For O=C(NC1CCCC1)N1CCC(c2nc3ccc(Cl)cc3[nH]2)CC1 the results were mABHD4 FP -4.
CCN(CC)C(=O)COC(=O)c1ccc(C)c(NC(=O)c2ccco2)c1 was read as PAFAH1B2 FP inh 10, pPAFAH inh 4, HTRA1 inh 6, PAFAH2 FP inh 3, mABHD4 FP 1 and PAFAH1B3 FP inh 6.
